{"data": "Measurements pooled from the literature", "target": "Serine/threonine-protein kinase NLK (NLK, Homo sapiens, UniProt Q9UBE8)", "Residues used in one study (Q9UBE8 1-527)": "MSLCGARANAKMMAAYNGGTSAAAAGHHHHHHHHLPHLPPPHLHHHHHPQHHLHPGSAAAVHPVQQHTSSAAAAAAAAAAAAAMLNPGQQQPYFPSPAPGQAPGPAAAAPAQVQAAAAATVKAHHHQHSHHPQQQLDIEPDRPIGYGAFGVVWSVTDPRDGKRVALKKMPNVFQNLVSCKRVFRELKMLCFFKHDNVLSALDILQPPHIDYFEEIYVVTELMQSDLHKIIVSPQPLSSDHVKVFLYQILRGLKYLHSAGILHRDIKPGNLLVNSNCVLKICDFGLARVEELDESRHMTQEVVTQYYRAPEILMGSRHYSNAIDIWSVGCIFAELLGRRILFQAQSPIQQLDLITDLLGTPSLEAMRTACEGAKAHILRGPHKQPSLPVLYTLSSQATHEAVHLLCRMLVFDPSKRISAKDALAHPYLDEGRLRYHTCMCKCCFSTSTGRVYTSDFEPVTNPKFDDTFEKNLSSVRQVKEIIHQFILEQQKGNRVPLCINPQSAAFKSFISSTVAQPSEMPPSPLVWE", "note": "Compare with care: the assays were run in different laboratories."}
{"Structure (SMILES)": "CCCOc1ccc(OC)c(F)c1C(=O)c1ccc(C(=O)N[C@@H]2CNC[C@H]2NC(=O)c2ccc3[nH]ncc3c2)cc1", "test": "enzyme activity, inhibitor", "setting": "10 µM", "quantity": "remaining activity", "result": "59%"}
{"Structure (SMILES)": "CCCS(=O)(=O)Nc1ccc(F)c(C(=O)c2c[nH]c3ncc(-c4ccc(Cl)cc4)cc23)c1F", "test": "enzyme activity, inhibitor", "setting": "1 µM", "quantity": "inhibition", "result": "< 10%"}
{"Structure (SMILES)": "O=C1NC(=O)c2cc(Nc3ccc(F)cc3)c(Nc3ccc(F)cc3)cc21", "test": "cell-free assay", "setting": "0.5 µM", "quantity": "remaining signal", "result": "103%"}
{"Structure (SMILES)": "Cc1ccc(NC(=O)c2ccc(C)c(C(F)(F)F)c2)cc1C#Cc1nn(C2CCC(O)CC2)c2ncnc(N)c12 (stereo not shown)", "test": "cell-free assay", "setting": "10 µM", "quantity": "remaining signal", "result": "82%"}
{"Structure (SMILES)": "COc1cc(Cl)c(C(=O)N[C@@H](CN[C@H]2CC[C@@H](N)CC2)Cc2ccc(C#N)cc2)cc1-c1ccc(CN[C@H](C)c2ccc(C)cc2)o1", "test": "enzyme activity, inhibitor", "setting": "1 µM", "quantity": "remaining activity", "result": "88%"}
{"Structure (SMILES)": "Cc1ccc(Nc2nccc(N(C)c3ccc4c(C)n(C)nc4c3)n2)cc1S(N)(=O)=O", "test": "enzyme activity, inhibitor", "setting": "10 µM", "quantity": "inhibition", "result": "67%"}
{"Structure (SMILES)": "C[C@H](c1ccnc(Nc2nc3ccc(-c4cc(N(C)C)ncn4)cc3[nH]2)c1)N1CCN(C(=O)CC(F)(F)F)CC1", "test": "cell-free assay, competition with immobilised ligand", "setting": "0.1 µM", "quantity": "remaining binding", "result": "88%"}
{"Structure (SMILES)": "Cn1cncc1C1=CN(c2ncnc3[nH]cnc23)CCS1", "test": "enzyme activity, inhibitor, radiometric", "setting": "2 µM", "quantity": "inhibition", "result": "43%"}
{"Structure (SMILES)": "CCN(CC)CCNC(=O)c1c(C)[nH]c(/C=C2\\C(=O)Nc3ccc(F)cc32)c1C", "test": "enzyme activity, inhibitor", "setting": "0.3 µM", "quantity": "inhibition", "result": "-7%"}
{"Structure (SMILES)": "NS(=O)(=O)c1cc(NC(=O)Cc2ccccc2)ccc1Oc1cccc(Cl)c1", "test": "cell-free assay, competition with immobilised ligand", "setting": "1 µM", "quantity": "remaining binding", "result": "100%"}
{"Structure (SMILES)": "O=C1Nc2ccc(Cl)cc2C1=Cc1cc(Cl)c(O)c(Cl)c1", "test": "cell-free assay", "setting": "0.5 µM", "quantity": "remaining signal", "result": "38.9%"}
{"Structure (SMILES)": "Nc1ncnc2occ(-c3ccc(NC(=O)Nc4cc(C(F)(F)F)ccc4F)cc3)c12", "test": "cell-free assay", "setting": "20 µM", "quantity": "remaining signal", "result": "19%"}
{"Structure (SMILES)": "CSc1cccnc1N1CCN(Cc2nc3ccccc3[nH]2)CC1", "test": "binding, competition with immobilised ligand", "setting": "1 µM", "quantity": "remaining binding", "result": "100%"}
{"Structure (SMILES)": "CC(C)(C)c1nc2c(s1)c1nc(N)ncc1c1ccc(NS(=O)(=O)c3c(F)cccc3F)c(F)c12", "test": "enzyme activity, inhibitor, radiometric", "setting": "1 µM", "quantity": "remaining activity", "result": "91%"}
{"Structure (SMILES)": "Fc1cccc(-n2cnc3c(NCc4nc5c(F)c(F)ccc5[nH]4)nc(N4CCOCC4)nc32)c1", "test": "binding, competition with immobilised ligand", "setting": "10 µM", "quantity": "binding vs control", "result": "98%"}
{"Structure (SMILES)": "CC(C)(O)c1cncc(-c2nc3ccc(F)cc3n2C2CC2)c1", "test": "cell-free assay, competition with immobilised ligand", "setting": "1 µM", "quantity": "remaining binding", "result": "100%"}
{"Structure (SMILES)": "Cc1sc(C(=O)NC2COC2)cc1-n1cc(NC(=O)Nc2c(F)cccc2Cl)cn1", "test": "enzyme activity, inhibitor", "setting": "10 µM", "quantity": "remaining activity", "result": "85.2%"}
{"Structure (SMILES)": "Cc1ccc(C(=O)Nc2ccc(CN3CCN(C)CC3)c(C(F)(F)F)c2)cc1C#Cc1cnc2cccnn12", "test": "cell-free assay", "setting": "23.5 nM", "quantity": "remaining signal", "result": "52%"}
{"Structure (SMILES)": "CC(=O)C1=C(C)N(c2cccc(C(F)(F)F)c2)C(=O)N[C@@H]1c1ccc(C#N)nc1", "test": "cell-free assay, competition with immobilised ligand", "setting": "1 µM", "quantity": "remaining binding", "result": "93%"}
